How the values were obtained:
[1] = test system: MDA-MB-231; experiment: Cytotoxicity against human MDA-MB-231 cells assessed as cell growth inhibition after 48 hrs by MTT assay; assay type: functional, cell-based; conditions: MDA-MB-231, 48 h
In short: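 Cells counted by trypan blue exclusion, seeded at 1×10^4 per well in DMEM with 10% FBS, and left 24 h. They were then exposed to a concentration series for 48 h at 37°C. Serum-free medium with MTT was added for 4 h, formazan was dissolved in DMSO, and A570 was read minus A690. IC50 was read from the 50% viability point versus DMSO+DMEM controls.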

[2] = test system: MDA-MB-231; experiment: Cytotoxicity against human MDA-MB-231 cells assessed as cell growth inhibition at 50 uM after 48 hrs by MTT assay; assay type: functional; conditions: MDA-MB-231, 48 h, read-out: GI
In short: (§1)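 MTT growth assay. 1×10^4 cells were seeded in DMEM with 10% FBS and incubated 24 h. Each compound was then applied at the stated single concentration for 48 h at 37°C, followed by MTT for 4 h. Formazan was solubilized in DMSO and absorbance read at 570 nm with 690 nm background subtraction. Inhibition is relative to control cells given DMSO+DMEM.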

[3] = test system: MDA-MB-231; experiment: Cytotoxicity against human MDA-MB-231 cells assessed as cell growth inhibition at 100 uM after 48 hrs by MTT assay; assay type: functional; conditions: MDA-MB-231, 48 h, read-out: GI; in short: as §1

CCOC(=O)C1=C(N)Oc2c(c(=O)oc3ccccc23)C1c1nc(OCc2ccccc2)c2ccccc2n1 (centres undefined)
IC50 [1]: > 100 µM

CCOC(=O)C1=C(N)Oc2c(c(=O)oc3cc(OC)c(Cl)cc23)C1c1nc(OCc2ccccc2)c2ccccc2n1 (centres undefined)
IC50 [1]: > 100 µM

CCOC(=O)C1=C(N)Oc2c(c(=O)oc3cc(C)c(C)cc23)C1c1nc(OCc2ccccc2)c2ccccc2n1 (centres undefined)
IC50 [1]: > 100 µM

CCOC(=O)C1=C(N)Oc2c(c(=O)oc3cc(OC)ccc23)C1c1nc(OCc2ccccc2)c2ccccc2n1 (centres undefined)
IC50 [1]: > 100 µM

CCOC(=O)C1=C(N)Oc2c(c(=O)oc3ccc(F)cc23)C1c1nc(OCc2ccccc2)c2ccccc2n1 (centres undefined)
IC50 [1]: > 100 µM

CCOC(=O)C1=C(N)Oc2c(c(=O)oc3c(Cl)cc(Cl)cc23)C1c1nc(OCc2ccccc2)c2ccccc2n1 (centres undefined)
IC50 [1]: > 100 µM

CCOC(=O)C1=C(N)Oc2c(c(=O)oc3c(Br)cc(Cl)cc23)C1c1nc(OCc2ccccc2)c2ccccc2n1 (centres undefined)
inhibition of growth at 50 µM [2]: 80%
inhibition of growth at 100 µM [3]: > 95%
IC50 [1]: 28.3 µM

From ChEMBL document CHEMBL4425160, “DABCO-catalyzed one-pot three component synthesis of dihydropyrano[3,2-c]chromene substituted quinazolines and their evaluation towards anticancer activity” (Bioorg Med Chem Lett, 2016)
